{"source": "ChEMBL document CHEMBL5303300", "about": "“EUbOPEN Chemogenomics Library - Multiplex” (2023)", "key": {"Fibroblast": {"tested_on": "Fibroblast", "assay": "Multiplex assay against human fibroblast", "type": "toxicity, cell-based", "conditions": "number of replicates 2", "in_short": "(§1)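 With compound added, live cells were imaged on a CQ1 microscope at 37°C and 5% CO2; staining with Hoechst33342, BioTracker Green Microtubule Cytoskeleton Dye, MitoTracker Red and Annexin V Alexa Fluor 680 had been done at seeding. The CellPathfinder machine-learning gating scheme split cells into Hoechst high-intensity objects or normal cells, normal cells into healthy, pyknosed or fragmented nuclei, and pyknosed cells into mitotic or apoptotic. The tubulin, mitochondrial-mass and membrane-permeability phenotypes are per cents of healthy-nucleus cells.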"}, "HEK-293T": {"tested_on": "HEK-293T", "assay": "Multiplex assay against HEK293T", "type": "toxicity, cell-based", "conditions": "human, number of replicates 2", "in_short": "as §1"}, "[1]": {"conditions": "12 h, 1 µM, compound concentration 1 uM"}, "[2]": {"conditions": "12 h, 10 µM, compound concentration 10 uM"}, "[3]": {"conditions": "24 h, 1 µM, compound concentration 1 uM"}, "[4]": {"conditions": "24 h, 10 µM, compound concentration 10 uM"}, "[5]": {"conditions": "48 h, 1 µM, compound concentration 1 uM"}, "[6]": {"conditions": "48 h, 10 µM, compound concentration 10 uM"}}, "note": "Several values for one entry are separate records, joined by “and”; a condition that tells them apart may be missing. Identical values can stand only once."}
{"smiles": "CCC(=O)O[C@@H](OP(=O)(CCCCc1ccccc1)CC(=O)N1C[C@H](C2CCCCC2)C[C@H]1C(=O)[O-])C(C)C.[Na+]", "note": "(stereo not given in full)", "values": [{"measurement": "Population Apoptotic (%)", "setting": "Fibroblast; [1]", "value": "42% and 43%"}, {"measurement": "Population Fragmented Nuclei (%)", "setting": "Fibroblast; [1]", "value": "7% and 8%"}, {"measurement": "Population Healthy Nuclei (%)", "setting": "Fibroblast; [1]", "value": "69% and 71%"}, {"measurement": "Population Hoechst High Intensity Objects (%)", "setting": "Fibroblast; [1]", "value": 0, "unit": "%"}, {"measurement": "Population Membrane Permeable-Phenotype (%)", "setting": "Fibroblast; [1]", "value": "9% and 2%"}, {"measurement": "Population Mitochondria Different-Phenotype (%)", "setting": "Fibroblast; [1]", "value": "0% and 2%"}, {"measurement": "Population Mitotic Cells (%)", "setting": "Fibroblast; [1]", "value": "57% and 56%"}, {"measurement": "Population Normal (%)", "setting": "Fibroblast; [1]", "value": 99, "unit": "%"}, {"measurement": "Population Pyknosed Nuclei (%)", "setting": "Fibroblast; [1]", "value": "22% and 19%"}, {"measurement": "Population Tubulin-Different-Phenotype (%)", "setting": "Fibroblast; [1]", "value": "11% and 9%"}, {"measurement": "Total Cell Count", "setting": "Fibroblast; [1]", "value": "189 and 198"}, {"measurement": "Population Fragmented Nuclei (%)", "setting": "Fibroblast; [2]", "value": "6% and 13%"}, {"measurement": "Population Healthy Nuclei (%)", "setting": "Fibroblast; [2]", "value": "76% and 70%"}, {"measurement": "Population Hoechst High Intensity Objects (%)", "setting": "Fibroblast; [2]", "value": 0, "unit": "%"}, {"measurement": "Population Membrane Permeable-Phenotype (%)", "setting": "Fibroblast; [2]", "value": "5% and 2%"}, {"measurement": "Population Mitochondria Different-Phenotype (%)", "setting": "Fibroblast; [2]", "value": 0, "unit": "%"}, {"measurement": "Population Mitotic Cells (%)", "setting": "Fibroblast; [2]", "value": "45% and 82%"}, {"measurement": "Population Normal (%)", "setting": "Fibroblast; [2]", "value": 100, "unit": "%"}, {"measurement": "Population Pyknosed Nuclei (%)", "setting": "Fibroblast; [2]", "value": "16% and 15%"}, {"measurement": "Population Tubulin-Different-Phenotype (%)", "setting": "Fibroblast; [2]", "value": "10% and 5%"}, {"measurement": "Total Cell Count", "setting": "Fibroblast; [2]", "value": "207 and 226"}, {"measurement": "Population Apoptotic (%)", "setting": "Fibroblast; [3]", "value": "50% and 45%"}, {"measurement": "Population Fragmented Nuclei (%)", "setting": "Fibroblast; [3]", "value": "6% and 14%"}, {"measurement": "Population Healthy Nuclei (%)", "setting": "Fibroblast; [3]", "value": "73% and 64%"}, {"measurement": "Population Hoechst High Intensity Objects (%)", "setting": "Fibroblast; [3]", "value": 0, "unit": "%"}, {"measurement": "Population Membrane Permeable-Phenotype (%)", "setting": "Fibroblast; [3]", "value": "3% and 6%"}, {"measurement": "Population Mitochondria Different-Phenotype (%)", "setting": "Fibroblast; [3]", "value": "0% and 2%"}, {"measurement": "Population Mitotic Cells (%)", "setting": "Fibroblast; [3]", "value": "50% and 54%"}, {"measurement": "Population Normal (%)", "setting": "Fibroblast; [3]", "value": 100, "unit": "%"}, {"measurement": "Population Pyknosed Nuclei (%)", "setting": "Fibroblast; [3]", "value": 20, "unit": "%"}, {"measurement": "Population Tubulin-Different-Phenotype (%)", "setting": "Fibroblast; [3]", "value": "9% and 10%"}, {"measurement": "Total Cell Count", "setting": "Fibroblast; [3]", "value": "178 and 215"}, {"measurement": "Population Apoptotic (%)", "setting": "Fibroblast; [4]", "value": "41% and 50%"}, {"measurement": "Population Fragmented Nuclei (%)", "setting": "Fibroblast; [4]", "value": "8% and 14%"}, {"measurement": "Population Healthy Nuclei (%)", "setting": "Fibroblast; [4]", "value": "76% and 74%"}, {"measurement": "Population Hoechst High Intensity Objects (%)", "setting": "Fibroblast; [4]", "value": 0, "unit": "%"}, {"measurement": "Population Membrane Permeable-Phenotype (%)", "setting": "Fibroblast; [4]", "value": "5% and 1%"}, {"measurement": "Population Mitochondria Different-Phenotype (%)", "setting": "Fibroblast; [4]", "value": 0, "unit": "%"}, {"measurement": "Population Mitotic Cells (%)", "setting": "Fibroblast; [4]", "value": "58% and 50%"}, {"measurement": "Population Normal (%)", "setting": "Fibroblast; [4]", "value": "99% and 100%"}, {"measurement": "Population Pyknosed Nuclei (%)", "setting": "Fibroblast; [4]", "value": "15% and 11%"}, {"measurement": "Population Tubulin-Different-Phenotype (%)", "setting": "Fibroblast; [4]", "value": "11% and 3%"}, {"measurement": "Total Cell Count", "setting": "Fibroblast; [4]", "value": "223 and 221"}, {"measurement": "Population Apoptotic (%)", "setting": "Fibroblast; [5]", "value": "68% and 61%"}, {"measurement": "Population Fragmented Nuclei (%)", "setting": "Fibroblast; [5]", "value": "11% and 15%"}, {"measurement": "Population Healthy Nuclei (%)", "setting": "Fibroblast; [5]", "value": "67% and 68%"}, {"measurement": "Population Hoechst High Intensity Objects (%)", "setting": "Fibroblast; [5]", "value": 0, "unit": "%"}, {"measurement": "Population Membrane Permeable-Phenotype (%)", "setting": "Fibroblast; [5]", "value": "5% and 11%"}, {"measurement": "Population Mitochondria Different-Phenotype (%)", "setting": "Fibroblast; [5]", "value": "0% and 1%"}, {"measurement": "Population Mitotic Cells (%)", "setting": "Fibroblast; [5]", "value": "31% and 38%"}, {"measurement": "Population Normal (%)", "setting": "Fibroblast; [5]", "value": 100, "unit": "%"}, {"measurement": "Population Pyknosed Nuclei (%)", "setting": "Fibroblast; [5]", "value": "20% and 16%"}, {"measurement": "Population Tubulin-Different-Phenotype (%)", "setting": "Fibroblast; [5]", "value": 8, "unit": "%"}, {"measurement": "Total Cell Count", "setting": "Fibroblast; [5]", "value": "183 and 213"}, {"measurement": "Population Apoptotic (%)", "setting": "Fibroblast; [6]", "value": "45% and 48%"}, {"measurement": "Population Fragmented Nuclei (%)", "setting": "Fibroblast; [6]", "value": "9% and 16%"}, {"measurement": "Population Healthy Nuclei (%)", "setting": "Fibroblast; [6]", "value": "75% and 72%"}, {"measurement": "Population Hoechst High Intensity Objects (%)", "setting": "Fibroblast; [6]", "value": 0, "unit": "%"}, {"measurement": "Population Membrane Permeable-Phenotype (%)", "setting": "Fibroblast; [6]", "value": "4% and 1%"}, {"measurement": "Population Mitochondria Different-Phenotype (%)", "setting": "Fibroblast; [6]", "value": 0, "unit": "%"}, {"measurement": "Population Mitotic Cells (%)", "setting": "Fibroblast; [6]", "value": "54% and 52%"}, {"measurement": "Population Normal (%)", "setting": "Fibroblast; [6]", "value": "99% and 100%"}, {"measurement": "Population Pyknosed Nuclei (%)", "setting": "Fibroblast; [6]", "value": "14% and 10%"}, {"measurement": "Population Tubulin-Different-Phenotype (%)", "setting": "Fibroblast; [6]", "value": "6% and 1%"}, {"measurement": "Total Cell Count", "setting": "Fibroblast; [6]", "value": "222 and 228"}, {"measurement": "Population Apoptotic (%)", "setting": "HEK-293T; [1]", "value": "44% and 35%"}, {"measurement": "Population Fragmented Nuclei (%)", "setting": "HEK-293T; [1]", "value": "2% and 1%"}, {"measurement": "Population Healthy Nuclei (%)", "setting": "HEK-293T; [1]", "value": "86% and 85%"}, {"measurement": "Population Hoechst High Intensity Objects (%)", "setting": "HEK-293T; [1]", "value": "5% and 6%"}, {"measurement": "Population Membrane Permeable-Phenotype (%)", "setting": "HEK-293T; [1]", "value": 3, "unit": "%"}, {"measurement": "Population Mitochondria Different-Phenotype (%)", "setting": "HEK-293T; [1]", "value": "17% and 15%"}, {"measurement": "Population Mitotic Cells (%)", "setting": "HEK-293T; [1]", "value": "55% and 64%"}, {"measurement": "Population Normal (%)", "setting": "HEK-293T; [1]", "value": "94% and 93%"}, {"measurement": "Population Pyknosed Nuclei (%)", "setting": "HEK-293T; [1]", "value": "11% and 12%"}, {"measurement": "Population Tubulin-Different-Phenotype (%)", "setting": "HEK-293T; [1]", "value": "46% and 44%"}, {"measurement": "Total Cell Count", "setting": "HEK-293T; [1]", "value": "721 and 624"}, {"measurement": "Population Apoptotic (%)", "setting": "HEK-293T; [2]", "value": "28% and 35%"}, {"measurement": "Population Fragmented Nuclei (%)", "setting": "HEK-293T; [2]", "value": "2% and 3%"}, {"measurement": "Population Healthy Nuclei (%)", "setting": "HEK-293T; [2]", "value": "84% and 86%"}, {"measurement": "Population Hoechst High Intensity Objects (%)", "setting": "HEK-293T; [2]", "value": "5% and 6%"}, {"measurement": "Population Membrane Permeable-Phenotype (%)", "setting": "HEK-293T; [2]", "value": "1% and 3%"}, {"measurement": "Population Mitochondria Different-Phenotype (%)", "setting": "HEK-293T; [2]", "value": 13, "unit": "%"}, {"measurement": "Population Mitotic Cells (%)", "setting": "HEK-293T; [2]", "value": "71% and 64%"}, {"measurement": "Population Normal (%)", "setting": "HEK-293T; [2]", "value": "94% and 93%"}, {"measurement": "Population Pyknosed Nuclei (%)", "setting": "HEK-293T; [2]", "value": "12% and 10%"}, {"measurement": "Population Tubulin-Different-Phenotype (%)", "setting": "HEK-293T; [2]", "value": "51% and 50%"}, {"measurement": "Total Cell Count", "setting": "HEK-293T; [2]", "value": "743 and 727"}, {"measurement": "Population Apoptotic (%)", "setting": "HEK-293T; [3]", "value": "40% and 41%"}, {"measurement": "Population Fragmented Nuclei (%)", "setting": "HEK-293T; [3]", "value": "5% and 3%"}, {"measurement": "Population Healthy Nuclei (%)", "setting": "HEK-293T; [3]", "value": "86% and 88%"}]}
